Data published in ChEMBL document CHEMBL5058577, “EUbOPEN Chemogenomics Library 2 (Multiplex)” (2022).

Tested on: HEK-293T
Test: Multiplex assay against HEK293T
Type: toxicity, cell-based
Conditions: human
Summary of the method: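 Phenotypes for tubulin, mitochondrial mass and membrane permeability are expressed as per cents of healthy-nucleus cells. Cells were stained live at seeding with Hoechst33342, BioTracker Green Microtubule Cytoskeleton Dye, MitoTracker Red and Annexin V Alexa Fluor 680, then imaged after compound addition on a CQ1 microscope at 37°C and 5% CO2. Machine-learning gating in CellPathfinder separated Hoechst high-intensity objects from normal cells, divided normal cells by nuclear state (healthy, pyknosed, fragmented) and divided pyknosed cells into mitotic or apoptotic.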

[1] = 12 h, 1 µM, compound concentration 1 uM, replicate 1
[2] = 12 h, 1 µM, compound concentration 1 uM, replicate 2
[3] = 12 h, 10 µM, compound concentration 10 uM, replicate 1
[4] = 12 h, 10 µM, compound concentration 10 uM, replicate 2
[5] = 24 h, 1 µM, compound concentration 1 uM, replicate 1
[6] = 24 h, 1 µM, compound concentration 1 uM, replicate 2
[7] = 24 h, 10 µM, compound concentration 10 uM, replicate 1
[8] = 24 h, 10 µM, compound concentration 10 uM, replicate 2
[9] = 48 h, 1 µM, compound concentration 1 uM, replicate 1
[10] = 48 h, 1 µM, compound concentration 1 uM, replicate 2
[11] = 48 h, 10 µM, compound concentration 10 uM, replicate 1
[12] = 48 h, 10 µM, compound concentration 10 uM, replicate 2

COc1cc2nc(N3CCN(C(=O)COc4c(OC)cccc4C(C)C)CC3)nc(N)c2cc1OC.Cl.Cl
Population Apoptotic (%) [1]: 35%
Population Fragmented Nuclei (%) [1]: 12%
Population Healthy Nuclei (%) [1]: 77%
Population Hoechst High Intensity Objects (%) [1]: 5%
Population Membrane Permeable-Phenotype (%) [1]: 0%
Population Mitochondria Different-Phenotype (%) [1]: 48%
Population Mitotic Cells (%) [1]: 64%
Population Normal (%) [1]: 94%
Population Pyknosed Nuclei (%) [1]: 9%
Population Tubulin-Different-Phenotype (%) [1]: 23%
Total Cell Count [1]: 402
Population Apoptotic (%) [2]: 46%
Population Fragmented Nuclei (%) [2]: 8%
Population Healthy Nuclei (%) [2]: 81%
Population Hoechst High Intensity Objects (%) [2]: 4%
Population Mitochondria Different-Phenotype (%) [2]: 58%
Population Mitotic Cells (%) [2]: 53%
Population Normal (%) [2]: 95%
Population Tubulin-Different-Phenotype (%) [2]: 18%
Total Cell Count [2]: 365
Population Apoptotic (%) [3]: 52%
Population Fragmented Nuclei (%) [3]: 13%
Population Healthy Nuclei (%) [3]: 69%
Population Hoechst High Intensity Objects (%) [3]: 25%
Population Membrane Permeable-Phenotype (%) [3]: 1%
Population Mitochondria Different-Phenotype (%) [3]: 74%
Population Mitotic Cells (%) [3]: 48%
Population Normal (%) [3]: 74%
Population Pyknosed Nuclei (%) [3]: 17%
Population Tubulin-Different-Phenotype (%) [3]: 81%
Total Cell Count [3]: 386
Population Apoptotic (%) [4]: 57%
Population Fragmented Nuclei (%) [4]: 14%
Population Healthy Nuclei (%) [4]: 67%
Population Hoechst High Intensity Objects (%) [4]: 18%
Population Membrane Permeable-Phenotype (%) [4]: 3%
Population Mitochondria Different-Phenotype (%) [4]: 66%
Population Mitotic Cells (%) [4]: 42%
Population Normal (%) [4]: 81%
Population Pyknosed Nuclei (%) [4]: 18%
Population Tubulin-Different-Phenotype (%) [4]: 66%
Total Cell Count [4]: 286
Population Apoptotic (%) [5]: 35%
Population Fragmented Nuclei (%) [5]: 11%
Population Healthy Nuclei (%) [5]: 77%
Population Hoechst High Intensity Objects (%) [5]: 5%
Population Membrane Permeable-Phenotype (%) [5]: 0%
Population Mitochondria Different-Phenotype (%) [5]: 27%
Population Mitotic Cells (%) [5]: 64%
Population Normal (%) [5]: 95%
Population Pyknosed Nuclei (%) [5]: 10%
Population Tubulin-Different-Phenotype (%) [5]: 19%
Total Cell Count [5]: 540
Population Apoptotic (%) [6]: 42%
Population Fragmented Nuclei (%) [6]: 8%
Population Healthy Nuclei (%) [6]: 84%
Population Hoechst High Intensity Objects (%) [6]: 2%
Population Mitochondria Different-Phenotype (%) [6]: 44%
Population Mitotic Cells (%) [6]: 57%
Population Normal (%) [6]: 97%
Population Pyknosed Nuclei (%) [6]: 7%
Population Tubulin-Different-Phenotype (%) [6]: 16%
Total Cell Count [6]: 472
Population Apoptotic (%) [7]: 42%
Population Fragmented Nuclei (%) [7]: 14%
Population Healthy Nuclei (%) [7]: 64%
Population Hoechst High Intensity Objects (%) [7]: 29%
Population Membrane Permeable-Phenotype (%) [7]: 2%
Population Mitochondria Different-Phenotype (%) [7]: 68%
Population Mitotic Cells (%) [7]: 57%
Population Normal (%) [7]: 70%
Population Pyknosed Nuclei (%) [7]: 21%
Population Tubulin-Different-Phenotype (%) [7]: 69%
Total Cell Count [7]: 498
Population Apoptotic (%) [8]: 51%
Population Fragmented Nuclei (%) [8]: 13%
Population Healthy Nuclei (%) [8]: 59%
Population Hoechst High Intensity Objects (%) [8]: 39%
Population Mitochondria Different-Phenotype (%) [8]: 72%
Population Mitotic Cells (%) [8]: 48%
Population Normal (%) [8]: 60%
Population Pyknosed Nuclei (%) [8]: 27%
Population Tubulin-Different-Phenotype (%) [8]: 63%
Total Cell Count [8]: 286
Population Apoptotic (%) [9]: 28%
Population Fragmented Nuclei (%) [9]: 16%
Population Healthy Nuclei (%) [9]: 76%
Population Hoechst High Intensity Objects (%) [9]: 2%
Population Membrane Permeable-Phenotype (%) [9]: 1%
Population Mitochondria Different-Phenotype (%) [9]: 18%
Population Mitotic Cells (%) [9]: 71%
Population Normal (%) [9]: 97%
Population Pyknosed Nuclei (%) [9]: 6%
Population Tubulin-Different-Phenotype (%) [9]: 11%
Total Cell Count [9]: 930
Population Apoptotic (%) [10]: 11%
Population Fragmented Nuclei (%) [10]: 15%
Population Healthy Nuclei (%) [10]: 78%
Population Hoechst High Intensity Objects (%) [10]: 3%
Population Membrane Permeable-Phenotype (%) [10]: 0%
Population Mitotic Cells (%) [10]: 88%
Population Normal (%) [10]: 96%
Population Tubulin-Different-Phenotype (%) [10]: 12%
Total Cell Count [10]: 737
Population Apoptotic (%) [11]: 31%
Population Fragmented Nuclei (%) [11]: 18%
Population Healthy Nuclei (%) [11]: 56%
Population Hoechst High Intensity Objects (%) [11]: 41%
Population Membrane Permeable-Phenotype (%) [11]: 3%
Population Mitochondria Different-Phenotype (%) [11]: 48%
Population Mitotic Cells (%) [11]: 68%
Population Normal (%) [11]: 58%
Population Pyknosed Nuclei (%) [11]: 25%
Population Tubulin-Different-Phenotype (%) [11]: 56%
Total Cell Count [11]: 660
Population Apoptotic (%) [12]: 30%
Population Fragmented Nuclei (%) [12]: 17%
Population Healthy Nuclei (%) [12]: 59%
Population Hoechst High Intensity Objects (%) [12]: 46%
Population Membrane Permeable-Phenotype (%) [12]: 1%
Population Mitochondria Different-Phenotype (%) [12]: 49%
Population Mitotic Cells (%) [12]: 69%
Population Normal (%) [12]: 53%
Population Pyknosed Nuclei (%) [12]: 23%
Population Tubulin-Different-Phenotype (%) [12]: 38%
Total Cell Count [12]: 430
